Experimental data as given in ChEMBL document CHEMBL2331137, “Scopoletin and scopolin isolated from Artemisia iwayomogi suppress differentiation of osteoclastic macrophage RAW 264.7 cells by scavenging reactive oxygen species” (J Nat Prod, 2013).
Active and inactive are the calls of the source. The calls are words filed in the database; no cut-off is given here.

Tests used:
[1] = Antioxidant activity assessed as reduction of Cu2+ to Cu+ measured as copper (I) level at 1 uM measured for 1 hr; format: functional
Outline: (§1)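 Copper-reducing assay: compounds in ethanol mixed with 0.5 mM CuCl2 and 0.75 mM neocuproine (Cu+ chelator) in 10 mM phosphate buffer. Absorbance at 454 nm read for 1 h; reducing capacity expressed in μM. Trolox as reference; mean ± SD of three experiments.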

RAW264.7 [2] = experiment: Inhibition of RANKL-induced superoxide anion level in mouse RAW264.7 cells at 10 uM by DHE fluorescence intensity assay (reference value: 176.7%); values are per cent of control
HepG2 [3] = experiment: Antioxidant activity against H2O2-induced intracellular oxidative stress in human HepG2 cells assessed as DCF fluorescence intensity at 1 to 10 uM; format: functional, cell-based
Outline: (§2)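 HepG2 cells cultured 24 h in DMEM, then given compounds (1–10 μM, in DMSO) for 30 min and washed. Stress induced in HBSS with 60 μM AAPH or 1 mM H2O2 for 30 min. DCFH-DA added at 40 μM final, 30 min at 37 °C in the dark; DCF read at Ex 485/Em 535 nm. Trolox 10 μM as reference; % of untreated cells, n = 3.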

RAW264.7 [4] = experiment: Cytotoxicity against mouse RAW264.7 cells at 1 to 10 uM for 5 days by MTT assay; format: cell-based; conditions: raw264.7, 120 h
Outline: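 MTT assay: RAW 264.7 cells (2 × 10^4 cells/mL) in DMEM with 10% FBS at 37 °C, 5% CO2, treated with 1–10 μM samples for 5 days. MTT then added for 1 h at 37 °C, formazan dissolved in DMSO, A570 read; percentage proliferation calculated.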

HepG2 [5] = experiment: Antioxidant activity against […]-induced intracellular oxidative stress in human HepG2 cells assessed as DCF fluorescence intensity at 1 to 10 uM; format: functional, cell-based; outline: as §2
RAW264.7 [6] = experiment: Inhibition of RANKL-induced ROS generation in mouse RAW264.7 cells at 10 uM by DCF fluorescence intensity assay (reference value: 143.7%); values are per cent of control
[7] = Antioxidant activity assessed as trolox equivalents of peroxyl radical scavenging activity at 1 uM by ORAC assay; format: functional
Outline: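 ORAC: fluorescein (40 nM final) exposed to AAPH (20 mM final) as peroxyl radical source, fluorescence recorded every 2 min relative to the initial reading. Net area under the decay curve versus blank computed and expressed as Trolox equivalents, with Trolox at 1 μM as reference; three experiments.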

RAW264.7 [8] = experiment: Antiosteoporotic activity in mouse RAW264.7 cells assessed as inhibition of RANKL-induced osteoclastogenesis measured as reduction in TRAP number for 5 days by light microscopy; format: functional, cell-based
Outline: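 RAW 264.7 cells seeded at 3 × 10^4/well and given test samples in differentiation medium with 50 ng/mL RANKL, changed every 2 days, for 5 days. Cells fixed in 3.5% formaldehyde 10 min and stained 1 h at 37 °C with a leukocyte acid phosphatase kit. TRAP-positive cells with ≥3 nuclei counted by light microscopy. Expressed as % of RANKL-treated cells; mean ± SD, n = 3.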

RAW264.7 [9] = experiment: Inhibition of hydrogen peroxide level in RANKL-treated mouse RAW264.7 cells at 10 uM by DHR fluorescence intensity assay; format: functional, cell-based
RAW264.7 [10] = experiment: Antiosteoporotic activity in mouse RAW264.7 cells assessed as inhibition of RANKL-induced osteoclastogenesis measured as reduction in TRAP activity for 5 days by ELISA; format: functional, cell-based
Outline: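 RAW 264.7 cells differentiated 5 days with 50 ng/mL RANKL plus test samples, medium changed every 2 days. Cells then washed with ice-cold PBS, fixed in 3.5% formaldehyde (10 min) and ethanol–acetone 1:1 (1 min). They were incubated 1 h in 50 mM citrate pH 4.5 with 10 mM sodium tartrate and 6 mM PNPP, stopped in 0.1 N NaOH, A405. Expressed as % of untreated control; n = 3.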

[11] = Antioxidant activity assessed as reduction of Cu2+ to Cu+ measured as copper (I) level at 10 uM measured for 1 hr (reference value: 2.1 uM); format: functional; outline: as §1

Compound | Activity [1] | level, % of control at 10 µM (RAW264.7 [2]) | Activity (HepG2 [3]) | Activity (RAW264.7 [4]) | Activity (HepG2 [5]) | level, % of control at 10 µM (RAW264.7 [6]) | Activity [7] | inhibition (RAW264.7 [8]) | inhibition (RAW264.7 [9]) | inhibition (RAW264.7 [10]) | Activity [11]
Cc1c(C)c2c(c(C)c1O)CCC(C)(C(=O)O)O2 (stereo not given) | 1.5 µM | – | – | – | – | – | – | – | – | – | –
COc1cc2ccc(=O)oc2cc1O [SCOPOLETIN] | Active | 158% | Active | Non-toxic | Active | 132% | 3.3 equiv | Dose-dependent effect | inactive | Dose-dependent effect | –
COc1cc2ccc(=O)oc2cc1O[C@@H]1O[C@H](CO)[C@@H](O)[C@H](O)[C@H]1O [SCOPOLIN] | – | 149% | Active | Non-toxic | – | 127% | 0.4 equiv | Dose-dependent effect | inactive | Dose-dependent effect | inactive
